The text below walks through data of ChEMBL document CHEMBL1165904, “Design, synthesis and 3D-QSAR of beta-carboline derivatives as potent antitumor agents” (Eur J Med Chem, 2010).

Format in all cases: functional, cell-based
Experiment [1] concerns HeLa. Description: Cytotoxicity against human HeLa cells by MTT assay. A digest of the protocol: (§1)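 Tumour cells cultured in RPMI-1640 with 10% (v/v) fetal calf serum plus penicillin and streptomycin, at 37 °C, humidified 5% CO2. Compounds from DMSO stocks; final DMSO in medium 2% (v/v) or lower. Assay in 96-well microtitre cultures with MTT staining. IC50 taken as concentration causing 50% growth inhibition relative to untreated cells.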

Experiment [2] relates to HepG2. Description: Cytotoxicity against human HepG2 cells by MTT assay. A digest of the protocol: as §1
Experiment [3] deals with BGC-823. Description: Cytotoxicity against human BGC823 cells by MTT assay. The procedure, abridged:
as §1

Experiment [4] has as its system Bel-7402. The experiment can be described thus: Cytotoxicity against human Bel7402 cells by MTT assay. A digest of the protocol: as §1
Experiment [5] deals with MCF7. Description: Cytotoxicity against human MCF7 cells by MTT assay. A digest of the protocol: as §1

Regarding `CCOC(=O)c1cc2c3ccccc3n(Cc3ccc(F)cc3)c2cn1`, the IC50 in experiment [1], in experiment [2] (read-out: IC50), in experiment [3], in experiment [4] and in experiment [5] was more than 200 µM throughout.
With `O=C(NCCO)c1cc2c3ccccc3n(Cc3ccc(F)cc3)c2cn1`, the IC50 in experiment [1], in experiment [2] (read-out: IC50), in experiment [3], in experiment [4] and in experiment [5] was more than 200 µM throughout.
With `COc1ccc2c(c1)[nH]c1c(C)[n+](Cc3ccccc3)ccc12`, the IC50 in experiment [1] was 77.6 µM; in experiment [2] (read-out: IC50), 54.6 µM; in experiment [2] (read-out: pIC50 (converted)), 55 µM; in experiment [3] it was 67.4 µM; in experiment [4], 64.2 µM; in experiment [5], 76.2 µM.
`CCCCn1c2ccccc2c2cc(CO)nc(C)c21`: the IC50 was 100 µM in experiment [1]; 128 µM in experiment [2] (read-out: IC50); 129 µM in experiment [2] (read-out: pIC50 (converted)); 127 µM in experiment [3]; 122 µM in experiment [4]; 107 µM in experiment [5].
As for `CCCCn1c2ccccc2c2cc(C=O)nc(C)c21`, the IC50 is 169 µM in experiment [1]; 143 µM in experiment [2] (read-out: IC50); 145 µM in experiment [2] (read-out: pIC50 (converted)); more than 200 µM in experiment [3]; 123 µM in experiment [4]; 154 µM in experiment [5].
Consider `CCCCn1c2ccccc2c2cc(C(=O)NCCO)nc(-c3cc(OC)c(OC)c(OC)c3)c21`, for which the IC50 in experiment [1] is more than 200 µM; in experiment [4] it was more than 200 µM; in experiment [5], 105 µM.
In the case of `CCCC[n+]1ccc2c(c1)[nH]c1ccccc12`, the IC50 was 130 µM in experiment [1]; 94 µM in experiment [2] (read-out: IC50); 93.3 µM in experiment [2] (read-out: pIC50 (converted)); 326 µM in experiment [3]; 302 µM in experiment [4]; 338 µM in experiment [5].
As for `c1ccc(C[n+]2ccc3c(c2)[nH]c2ccccc23)cc1`, the IC50 is 85.4 µM in experiment [1]; 77.3 µM in experiment [2] (read-out: IC50); 77.6 µM in experiment [2] (read-out: pIC50 (converted)); 91.8 µM in experiment [3]; 65.1 µM in experiment [4]; 91.3 µM in experiment [5].
For `CCOc1ccc2c3ccnc(C)c3n(CC)c2c1`, the IC50 in experiment [1] is 30.7 µM; in experiment [2] (read-out: IC50) it was 68.9 µM; in experiment [2] (read-out: pIC50 (converted)), 69.2 µM; in experiment [3] it was 57.1 µM; in experiment [4], 27.4 µM; in experiment [5] it was 14.4 µM.
As for `CCn1c2cc(OCc3c(F)c(F)c(F)c(F)c3F)ccc2c2ccnc(C)c21`, the IC50 in experiment [1] is 258 µM; in experiment [2] (read-out: IC50), 236 µM; in experiment [2] (read-out: pIC50 (converted)) it was 234 µM; in experiment [3], 238 µM; in experiment [4], 241 µM; in experiment [5], 103 µM.
`CCCCn1c2cc(OCC)ccc2c2ccnc(C)c21`: the IC50 in experiment [1] is 32.1 µM; in experiment [2] (read-out: IC50), 43.3 µM; in experiment [2] (read-out: pIC50 (converted)), 43.7 µM; in experiment [3] it was 37.2 µM; in experiment [4] it was 36.1 µM; in experiment [5], 12 µM.
As for `CCCCn1c2cc(OC(C)C)ccc2c2ccnc(C)c21`, the IC50 in experiment [1] was 21.2 µM; in experiment [2] (read-out: IC50) it was 30.2 µM; in experiment [2] (read-out: pIC50 (converted)) it was 30.2 µM; in experiment [3] it was 19.1 µM; in experiment [4] it was 26.8 µM; in experiment [5], 19.5 µM.
Take `CCCCCCCCCCOc1ccc2c3ccnc(C)c3n(CCCC)c2c1`: the IC50 was 106 µM in experiment [1]; 127 µM in experiment [2] (read-out: IC50); 126 µM in experiment [2] (read-out: pIC50 (converted)); 28.4 µM in experiment [3]; 18.8 µM in experiment [4]; 62.7 µM in experiment [5].
`Cc1c2[nH]c3ccccc3c2cc[n+]1CCCc1ccccc1`: the IC50 in experiment [1] was 49.8 µM; in experiment [2] (read-out: IC50), 33 µM; in experiment [2] (read-out: pIC50 (converted)), 33.1 µM; in experiment [3], 3.5 µM; in experiment [4], 20.5 µM; in experiment [5], 23.8 µM.
Consider `c1ccc(CCC[n+]2ccc3c(c2)[nH]c2ccccc23)cc1`, for which the IC50 was 44.3 µM in experiment [1]; 44.6 µM in experiment [2] (read-out: IC50); 44.7 µM in experiment [2] (read-out: pIC50 (converted)); 7.1 µM in experiment [3]; 24.6 µM in experiment [4]; 5.7 µM in experiment [5].
Turning to `CCn1c2cc(O)ccc2c2ccnc(C)c21`, the IC50 in experiment [1] was 70.3 µM; in experiment [2] (read-out: IC50), 134 µM; in experiment [2] (read-out: pIC50 (converted)), 135 µM; in experiment [3], 160 µM; in experiment [4], 165 µM; in experiment [5] it was 106 µM.
With `Cc1c2[nH]c3ccccc3c2cc[n+]1Cc1ccccc1`, the IC50 in experiment [1] was 69.2 µM; in experiment [2] (read-out: IC50) it was 69.5 µM; in experiment [2] (read-out: pIC50 (converted)), 69.2 µM; in experiment [3] it was 77.4 µM; in experiment [4], 74 µM; in experiment [5], 89.2 µM.
Turning to `O=C(NCCO)c1cc2c3ccccc3n(CCCc3ccccc3)c2cn1`, the IC50 in experiment [1], in experiment [2] (read-out: IC50), in experiment [3], in experiment [4] and in experiment [5] was more than 200 µM each time.
In the case of `OCc1cc2c3ccccc3n(Cc3ccc(F)cc3)c2cn1`, the IC50 in experiment [1], in experiment [2] (read-out: IC50), in experiment [3], in experiment [4] and in experiment [5] was more than 200 µM each time.
`CCCCn1c2ccccc2c2cc(C(=O)NCCN)ncc21`: the IC50 in experiment [1] was 26.9 µM; in experiment [2] (read-out: IC50), 82.9 µM; in experiment [2] (read-out: pIC50 (converted)), 83.2 µM; in experiment [3], 53.2 µM; in experiment [4], 115 µM; in experiment [5], 18.5 µM.
As to `Cc1nccc2c3ccc(O)cc3n(CCCc3ccccc3)c12`, the IC50 in experiment [1] was 45.3 µM; in experiment [2] (read-out: IC50), 28.3 µM; in experiment [2] (read-out: pIC50 (converted)), 28.2 µM; in experiment [3], 29.9 µM; in experiment [4], 35.1 µM; in experiment [5], 34.5 µM.
Turning to `CCCCn1c2cc(O)ccc2c2ccnc(C)c21`, the IC50 in experiment [1] was 89.8 µM; in experiment [2] (read-out: IC50), 81.5 µM; in experiment [2] (read-out: pIC50 (converted)) it was 81.3 µM; in experiment [3] it was 90.2 µM; in experiment [4], 69.5 µM; in experiment [5], 46.9 µM.
Turning to `CCOC(=O)c1cc2c([nH]c3ccccc32)c(-c2cc(OC)c(OC)c(OC)c2)n1`, the IC50 is more than 200 µM in experiment [1]; 167 µM in experiment [2] (read-out: IC50); 166 µM in experiment [2] (read-out: pIC50 (converted)); more than 200 µM in experiment [3]; more than 200 µM in experiment [4]; 123 µM in experiment [5].
Turning to `CCCCn1c2ccccc2c2cc(C(=O)NCCCCCCN)ncc21`, the IC50 in experiment [1] is 53 µM; in experiment [2] (read-out: IC50) it was 95.8 µM; in experiment [2] (read-out: pIC50 (converted)), 95.5 µM; in experiment [3], 110 µM; in experiment [4], 58.5 µM; in experiment [5] it was 42.8 µM.
Turning to `CCCCn1c2ccccc2c2cc(C(=O)NCCO)nc(C)c21`, the IC50 in experiment [1] was 80.4 µM; in experiment [2] (read-out: IC50), 140 µM; in experiment [2] (read-out: pIC50 (converted)), 141 µM; in experiment [3], 45 µM; in experiment [4], 90.6 µM; in experiment [5], 97.3 µM.
Regarding `CCCCn1c2ccccc2c2cc(C(=O)NCCN)nc(C)c21`, the IC50 in experiment [1] is 13.3 µM; in experiment [2] (read-out: IC50), 21.9 µM; in experiment [2] (read-out: pIC50 (converted)), 21.9 µM; in experiment [3], 17.3 µM; in experiment [4], 56 µM; in experiment [5], 7.5 µM.
Regarding `O=C(NCCO)c1cc2c3ccccc3n(Cc3ccccc3)c2cn1`, the IC50 in experiment [1], in experiment [2] (read-out: IC50), in experiment [3], in experiment [4] and in experiment [5] was more than 200 µM in each case.
As for `NCCCCCCNC(=O)c1cc2c3ccccc3n(Cc3ccccc3)c2cn1`, the IC50 is 24.2 µM in experiment [1]; 58.7 µM in experiment [2] (read-out: IC50); 58.9 µM in experiment [2] (read-out: pIC50 (converted)); 34.8 µM in experiment [3]; 56.8 µM in experiment [4]; 54.1 µM in experiment [5].
Take `CCCCn1c2ccccc2c2cc(C(=O)OCC)nc(-c3cc(OC)c(OC)c(OC)c3)c21`: the IC50 in experiment [1], in experiment [2] (read-out: IC50), in experiment [4] and in experiment [5] was more than 200 µM each time.
With `CCCCn1c2ccccc2c2cc(C(=O)O)nc(-c3cc(OC)c(OC)c(OC)c3)c21`, the IC50 in experiment [1] was 166 µM; in experiment [2] (read-out: IC50), 208 µM; in experiment [2] (read-out: pIC50 (converted)), 209 µM; in experiment [3] it was 36.2 µM; in experiment [4] it was 187 µM; in experiment [5], 115 µM.
With `CCCCOc1ccc2c3ccnc(C)c3n(CCCC)c2c1`, the IC50 in experiment [1] is 17.4 µM; in experiment [2] (read-out: IC50) it was 15.5 µM; in experiment [2] (read-out: pIC50 (converted)), 15.5 µM; in experiment [3] it was 15.8 µM; in experiment [4], 69.9 µM; in experiment [5], 17.3 µM.
As for `O=Cc1cc2c3ccccc3n(Cc3ccc(F)cc3)c2cn1`, the IC50 in experiment [1], in experiment [2] (read-out: IC50), in experiment [3], in experiment [4] and in experiment [5] was more than 200 µM in each case.
Turning to `NCCNC(=O)c1cc2c3ccccc3n(Cc3ccccc3)c2cn1`, the IC50 in experiment [1] was 42.8 µM; in experiment [2] (read-out: IC50) it was 104 µM; in experiment [2] (read-out: pIC50 (converted)), 105 µM; in experiment [3], 11.9 µM; in experiment [4], 51.7 µM; in experiment [5] it was 51.6 µM.
As for `CCOC(=O)c1cc2c([nH]c3ccccc32)c(C)[n+]1Cc1ccccc1`, the IC50 in experiment [1] is 101 µM; in experiment [2] (read-out: IC50) it was 53 µM; in experiment [2] (read-out: pIC50 (converted)), 52.5 µM; in experiment [3] it was 55.3 µM; in experiment [4], 56.2 µM; in experiment [5] it was 44.9 µM.
Turning to `Cc1nccc2c3ccc(O)cc3n(CC(C)C)c12`, the IC50 in experiment [1] is 68.3 µM; in experiment [2] (read-out: IC50), 116 µM; in experiment [2] (read-out: pIC50 (converted)), 115 µM; in experiment [3], 140 µM; in experiment [4], 114 µM; in experiment [5], 96.9 µM.
As for `Cc1nc(C(=O)NCCN)cc2c3ccccc3n(Cc3ccccc3)c12`, the IC50 is 11 µM in experiment [1]; 34.8 µM in experiment [2] (read-out: IC50); 34.7 µM in experiment [2] (read-out: pIC50 (converted)); 20.3 µM in experiment [3]; 53.6 µM in experiment [4]; 4.7 µM in experiment [5].
